Here are results for 13 compounds from PubChem BioAssay.

The structures appear in SMILES notation. The source made the active and inactive calls.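 Rule for the calls, unless noted: active = NADPH fluorescence slope more negative than the mean of all samples by about 3 SD, 99.7% confidence; inactive = the rest.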

Experiment [1] is described as follows: inhibitors of TNFa-induced NFkB p65 translocation, primary screen, imaging, HUVEC, MLSMR starter and 10KST1 sets (AID 438;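 active = inhibition above 20% together with a positive visual image hit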;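 note: compound added about 3h40 before a 20 min TNFalpha stimulation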;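 for inhibition: signal is the nuclear over cytoplasmic p65 intensity ratio per well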). Particulars: HUVEC TNFa-induced p65 nuclear translocation; cell count: measured here: nuclei count (cytotoxicity indicator), at 2.08 µM; inhibition: at 2 µM, stronger effect = higher value, 0% TNFa-plus-vehicle, 100% no-TNFa wells.
The nature of experiment [2]: endothelial E-selectin expression blockers – imaging, HUVEC, immunofluorescence, MLSMR starter and 10KST1 sets, primary screen (AID 487;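 active = visually confirmed hit in the image check and inhibition above 20%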;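 for inhibition: signal is fraction of cell area covered by stained E-selectin grains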;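 for nuclei count: 100% = median nuclei count of all wells on the same plate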). Conditions: HUVEC TNFalpha-induced E-selectin immunofluorescence imaging, at 2 µM; inhibition: stronger effect = higher value; nuclei count: measured here: cell number, toxicity.
Experiment [3] is described as follows: Primary imaging screen for DUSP6 inhibitors that restore phospho-Erk in transfected HeLa cells, chemical complementation (AID 609;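 active = compounds giving at least 50% inhibition in the cell-based MKP-3 phosphatase rescue imaging test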;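 for inhibition: phospho-Erk level distribution per well compared with pooled transfected vehicle control wells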). Conditions: HeLa MKP-3 transfected, phospho-Erk imaging KS statistic, at 10 µM, cells stimulated with TPA for 15 min.
In experiment [4] the target is Dual specificity protein phosphatase 6 (Homo sapiens) (UniProt Q16828). The description is as above. Particulars: HeLa MKP-3 transfected, phospho-Erk imaging KS statistic; at 10 µM; stronger effect = higher value; cells stimulated with TPA for 15 min.
For experiment [5], the target named is Voltage-gated potassium channel subunit beta-2 (Rattus norvegicus) (UniProt P62483). The experiment in a line: inhibitors of rat Kvbeta2 reductase activity – biochemical, NADPH fluorescence, primary screen (AID 622;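 active = fluorescence slope higher than the sample average by over 3 SD, cut at about -0.22 in these data, passing the limit was not always enough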;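 note: slope of raw intensity against log time taken from 70 to 1610 s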). Conditions: recombinant KvBeta, 4-cyanobenzaldehyde reduction, at 10 µM, stronger effect = higher value.
Experiment [6] has the same target. The experiment in a line: enhancers of rat Kvbeta2 NADPH turnover – biochemical, NADPH fluorescence, primary screen (AID 623).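 Note: fluorescence intensity change per second fitted from 20 to 320 s.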 Particulars: Recombinant KvBeta, NADPH fluorescence decrease slope, 10 min; at 10 µM; stronger effect = lower value.
Experiment [7] addresses Alpha-2C adrenergic receptor (Homo sapiens) (UniProt P18825). The experiment in a line: compounds altering alpha2C-coupled GIRK flux – cell-based, HEK293 alpha2C/GIRK1/2, thallium flux, primary screen (AID 624;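 active = fluorescence slope after compound addition differing from the mean of all screened samples at 99.7% confidence, in either direction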;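 note: slope of fluorescence ratio to pre-addition baseline per second over 15 to 24 s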). Particulars: thallium flux BTC fluorescence, at 10 µM, actives lie on both sides.
The nature of experiment [8]: inhibitors of larval lipid processing in zebrafish, primary screen, whole organism, PED6 fluorescence, gall bladder and intestine (AID 686;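 active = a full or partial loss of lipid-probe fluorescence in the fish gall bladder, intestine or both, judged by eye; inactive = no fluorescence loss, or compound toxic to the fish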;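 note: larvae 5 to 7 days old with five fish per well; signal comes from phospholipase A2 cleavage of quenched PED6 carried via bile; overnight exposure to compound and PED6 before scoring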). Conditions: Zebrafish larvae PED6 lipid processing, fluorescence scoring; screened at 20 µM (by protocol). Summed up: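 Test system – live zebrafish larvae aged 5-7 days, whole organism · Buffer or medium – E3 fish medium · Reagent – quenched phospholipase substrate PED6, 100 nM final, ingested by larvae · Doses – 20 µM single dose · Incubation – overnight compound and PED6 incubation · Technique – visual fluorescence microscopy scoring of gall bladder, gut · Read-out basis – visual per-well fluorescence inhibition score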

Experiment [9] in a line: loss of swimming-algae plug formation – whole organism, Chlamydomonas reinhardtii, WT vs cilia-less mutant, absorbance, 96-well, primary screen (AID 463189;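 active = inhibition at or above 50% relative to wild type and mutant plate controls; inactive = inhibition below 50%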;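 note: 0% = wild type cc124 cells in DMSO and 100% = ciliumless bld1 mutant cells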). Particulars: Chlamydomonas reinhardtii gravitaxis, OD600 absorbance, 2 days; at 10 µM; stronger effect = higher value.
[10] abbreviates: measured here: cell density z-score.
Where [11] appears, read: measured here: nuclear c-Myc green intensity z-score.
Where [12] appears, read: measured here: nuclear pErk red intensity z-score, stronger effect = higher value.

Voltage-gated potassium channel subunit beta-2 (Rattus norvegicus), sequence (P62483 whole entry, looked up): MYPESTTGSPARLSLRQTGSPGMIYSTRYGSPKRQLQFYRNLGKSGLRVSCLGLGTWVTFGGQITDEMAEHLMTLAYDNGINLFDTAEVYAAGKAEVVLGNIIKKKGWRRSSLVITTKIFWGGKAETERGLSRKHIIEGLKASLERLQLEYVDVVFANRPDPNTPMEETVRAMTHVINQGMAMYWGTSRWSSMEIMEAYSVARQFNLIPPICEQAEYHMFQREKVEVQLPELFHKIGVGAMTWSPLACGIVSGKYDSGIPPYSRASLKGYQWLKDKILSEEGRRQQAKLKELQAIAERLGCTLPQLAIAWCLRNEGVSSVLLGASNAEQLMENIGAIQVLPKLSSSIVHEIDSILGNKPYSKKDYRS
Dual specificity protein phosphatase 6 (Homo sapiens), sequence (Q16828 whole entry, looked up): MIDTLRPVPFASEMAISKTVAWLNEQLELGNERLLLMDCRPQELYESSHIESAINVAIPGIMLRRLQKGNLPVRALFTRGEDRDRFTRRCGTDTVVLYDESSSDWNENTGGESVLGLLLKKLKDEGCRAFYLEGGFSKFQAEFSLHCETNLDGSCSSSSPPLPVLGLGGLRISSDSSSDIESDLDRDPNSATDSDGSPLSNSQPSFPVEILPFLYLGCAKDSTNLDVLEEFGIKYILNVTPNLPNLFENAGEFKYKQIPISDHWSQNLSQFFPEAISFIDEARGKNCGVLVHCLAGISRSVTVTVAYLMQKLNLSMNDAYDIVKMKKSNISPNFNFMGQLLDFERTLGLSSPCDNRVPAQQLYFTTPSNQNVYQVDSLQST
Alpha-2C adrenergic receptor (Homo sapiens), sequence (P18825 whole entry, looked up): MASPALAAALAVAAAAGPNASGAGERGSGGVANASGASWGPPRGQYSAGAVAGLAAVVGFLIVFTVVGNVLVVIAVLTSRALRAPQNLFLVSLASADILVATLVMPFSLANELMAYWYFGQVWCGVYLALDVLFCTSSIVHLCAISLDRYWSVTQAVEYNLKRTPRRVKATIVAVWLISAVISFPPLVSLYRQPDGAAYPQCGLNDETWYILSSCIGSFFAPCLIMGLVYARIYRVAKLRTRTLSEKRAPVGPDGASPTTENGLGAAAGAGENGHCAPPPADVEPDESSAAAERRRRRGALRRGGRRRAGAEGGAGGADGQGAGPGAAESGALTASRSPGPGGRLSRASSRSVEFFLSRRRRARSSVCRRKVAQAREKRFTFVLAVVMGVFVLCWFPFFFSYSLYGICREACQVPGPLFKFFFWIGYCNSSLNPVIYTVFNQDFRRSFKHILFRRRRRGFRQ

Consider `COc1ccc(-c2nnc3sc(-c4ccccc4OC)nn23)cc1`, for which, in experiment [1], the cell count came out at 615. In addition, the inhibition in experiment [1] is -8.4% (inactive); in experiment [2], -30.4% (inactive); in experiment [4], -11.5% (inactive); in experiment [9] it was 12.7% (inactive). In addition, the nuclei count in experiment [2] came to 153%. The z-score in experiment [3] (setting [10]) was 0.537; in experiment [3] (setting [11]) it was -0.23; in experiment [3] (setting [12]) it was -1.1. Besides, the fluorescence slope in experiment [5] was -0.413 (inactive). Also, the NADPH fluorescence slope in experiment [6] was -4.4e-05 (inactive). Moreover, the slope in experiment [7] is 0.00877 (inactive). Moreover, in experiment [8], the compound was called inactive.
For the compound `Cc1ccccc1NC(=O)NCCc1nc2ccccc2[nH]1`, the cell count in experiment [1] came to 543. Besides, the inhibition is 1.8% (inactive) in experiment [1], -92.3% (inactive) in [2], -11% (inactive) in [4] and -6.75% (inactive) in experiment [9]. Also, the nuclei count in experiment [2] was determined as 163%. The z-score in [3] (setting [10]) was -1.18; in [3] (setting [11]), -0.333; in [3] (setting [12]), 2.49. Besides, the fluorescence slope in experiment [5] was -0.474 (inactive). For the same compound, in experiment [6], the NADPH fluorescence slope was -0.000294 (inactive). The slope in experiment [7] was 0.00493 (inactive). In addition, in experiment [8], the result was inactive.
On to `COc1ccc(Cl)cc1N=Cc1c(O)cc(C)oc1=O`, for which the cell count in experiment [1] amounted to 347. Moreover, the inhibition is -4.9% (inactive) in experiment [1], -136% (inactive) in experiment [2], 12.3% (inactive) in [4] and 16.9% (inactive) in experiment [9]. In experiment [2], the nuclei count was determined as 189%. Also, the figures for the z-score in experiment [3] (setting [10]), in [3] (setting [11]) and in experiment [3] (setting [12]) were 0.57, -0.693 and 0.874, respectively. Also, in [5], the fluorescence slope is -0.415 (inactive). Also, the NADPH fluorescence slope in experiment [6] is -0.0002 (inactive). In addition, the slope in [7] is 0.00387 (inactive). In addition, the compound was called inactive in experiment [8].
Consider `Cc1noc(NS(=O)(=O)c2ccc(NC(=O)COc3ccccc3)cc2)c1C`, for which the cell count in experiment [1] was 641. The inhibition is -10.1% (inactive) in experiment [1], 29.8% (inactive) in experiment [2], -11.5% (inactive) in experiment [4] and 4.64% (inactive) in experiment [9]. Also, the nuclei count in experiment [2] was 182%. Also, the z-score in experiment [3] (setting [10]) was -0.876; in [3] (setting [11]), 0.527; in experiment [3] (setting [12]), -0.0095. Further, the fluorescence slope in experiment [5] is -0.376 (inactive). In experiment [6], the NADPH fluorescence slope was -3.7e-05 (inactive). In addition, the slope in experiment [7] was 0.00522 (inactive). In experiment [8], the compound was classed as inactive.
Regarding `CCOC(=O)C1=C(C)NC(=O)NC1c1ccc2c(c1)OCO2` (centres undefined), the cell count in experiment [1] was determined as 603. The inhibition is -9.5% (inactive) in experiment [1], -11.9% (inactive) in [2], -13.3% (inactive) in [4] and -6.75% (inactive) in experiment [9]. In addition, in experiment [2], the nuclei count is 154%. In addition, the z-score is 0.562 in [3] (setting [10]), 0.385 in experiment [3] (setting [11]) and -0.648 in experiment [3] (setting [12]). In [5], the fluorescence slope is -0.387 (inactive). Also, the NADPH fluorescence slope in experiment [6] is -7.4e-05 (inactive). In addition, the slope in [7] is 0.00581 (inactive). In [8], the call was inactive.
Take `CN(C)c1ccc(C2C3C(=O)N(c4ccc(C(=O)O)cc4)C(=O)C3ON2c2ccccc2)cc1` (centres undefined): the cell count in experiment [1] is 491. Also, the inhibition is -9.3% (inactive) in experiment [1], -30.7% (inactive) in [2], -13.3% (inactive) in [4] and 13% (inactive) in [9]. Further, the nuclei count in [2] came out at 148%. The z-score in experiment [3] (setting [10]) was -0.854; in experiment [3] (setting [11]) it was -1.46; in experiment [3] (setting [12]), 0.576. Besides, in [5], the fluorescence slope was -0.506 (inactive). The NADPH fluorescence slope in experiment [6] is -3.3e-05 (inactive). Besides, the slope in experiment [7] was 0.00498 (inactive). For the same compound, the outcome in experiment [8] was inactive.
Take `CCOc1cccc(-c2nnc3sc(C4CCCCC4)nn23)c1`: the cell count in experiment [1] turned out to be 683. Moreover, the inhibition was 1.1% (inactive) in experiment [1], 16.2% (inactive) in experiment [2], 15.5% (inactive) in [4] and 36.1% (inactive) in [9]. Further, the nuclei count in experiment [2] amounted to 160%. Also, the z-score in experiment [3] (setting [10]) is 1.83; in experiment [3] (setting [11]), -1.11; in [3] (setting [12]), -1.63. Besides, the fluorescence slope in [5] was -0.446 (inactive). In addition, the NADPH fluorescence slope in experiment [6] is -0.000139 (inactive). The slope in experiment [7] was 0.00527 (inactive). For the same compound, the outcome in experiment [8] was “inactive; toxic”.
As to `CCNC(=O)Nn1c(C)nnc1C`, the cell count in experiment [1] came to 604. Also, the inhibition in [1] is 5% (inactive); in experiment [2], 15.6% (inactive); in experiment [4], -8.27% (inactive); in experiment [9] it was 7.13% (inactive). Besides, the nuclei count in [2] came out at 129%. Further, the z-score in experiment [3] (setting [10]) is -0.49; in experiment [3] (setting [11]), 0.191; in [3] (setting [12]), -0.43. The fluorescence slope in experiment [5] was -0.469 (inactive). Besides, the NADPH fluorescence slope in experiment [6] is -0.000298 (inactive). Also, the slope in experiment [7] is 0.00578 (inactive). In experiment [8], the call was inactive.
Take `CC1=CC=CN2CC(O)CN=C12` (centres undefined): the cell count in [1] amounted to 552. For the same compound, the inhibition in experiment [1] was -3.9% (inactive); in experiment [2], -109% (inactive); in [4], 22.1% (inactive); in [9], 4.05% (inactive). Besides, the nuclei count in experiment [2] turned out to be 196%. In addition, the z-score in [3] (setting [10]) was -0.0904; in experiment [3] (setting [11]), 1.89; in [3] (setting [12]), -0.427. The fluorescence slope in experiment [5] is -0.33 (inactive). Moreover, the NADPH fluorescence slope in [6] is -1.5e-05 (inactive). The slope in experiment [7] was 0.00477 (inactive). In addition, the call in experiment [8] was inactive.
For the compound `COC(=O)C(NC(C)=O)(Nc1ccc(Br)cc1)C(=O)OC`, in experiment [1], the cell count amounted to 485. Besides, the inhibition in experiment [1] is -1.7% (inactive); in [2] it was -127% (inactive); in [4], 18.2% (inactive); in [9] it was -10.2% (inactive). In experiment [2], this compound gave a nuclei count of 153%. Further, the z-score in experiment [3] (setting [10]) was 0.275; in experiment [3] (setting [11]) it was 0.746; in experiment [3] (setting [12]), -1.04. For the same compound, the fluorescence slope in experiment [5] is -0.537 (inactive). Moreover, in [6], the NADPH fluorescence slope is -1.5e-05 (inactive). In addition, the slope in [7] was 0.00456 (inactive). In addition, in [8], the outcome was inactive.
For the compound `COc1ccc(/C=N/n2cncn2)cc1COc1ccc(NC(C)=O)cc1`, the cell count in experiment [1] was 307. The inhibition in experiment [1] was -11.9% (inactive); in experiment [2], -81.9% (inactive); in experiment [4], 24.3% (inactive); in experiment [9] it was -6.96% (inactive). This compound gave a nuclei count in experiment [2] of 99.2%. Moreover, the z-score in experiment [3] (setting [10]) is 1.57; in experiment [3] (setting [11]), 0.491; in experiment [3] (setting [12]) it was -0.528. In addition, the fluorescence slope in experiment [5] was -0.402 (inactive). In addition, in experiment [6], the NADPH fluorescence slope was 3.3e-05 (inactive). In addition, in experiment [7], the slope is 0.00513 (inactive). Moreover, the compound was classed as inactive in [8].
As to `CNC(=O)c1ncnnc1N(C)C(=O)NCc1ccccc1`, the cell count in experiment [1] was 506. Also, the inhibition in experiment [1] is -21% (inactive); in experiment [2], -54.6% (inactive); in experiment [4], -9.66% (inactive); in [9], 9.13% (inactive). The nuclei count in experiment [2] was 134%. For the same compound, the z-score was 0.229 in [3] (setting [10]), 0.0819 in experiment [3] (setting [11]) and -1.12 in experiment [3] (setting [12]). Besides, the fluorescence slope in experiment [5] was -0.531 (inactive). The NADPH fluorescence slope in experiment [6] was -2.3e-05 (inactive). Further, the slope in experiment [7] was 0.00729 (inactive). The result in experiment [8] was inactive.
With `COc1ccccc1-c1nn2c(-c3ccc(C(C)(C)C)cc3)nnc2s1`, in experiment [1], the cell count amounted to 509. The inhibition in experiment [1] was -5.2% (inactive); in experiment [2], -76.5% (inactive); in experiment [4], -7.86% (inactive); in [9], 19.8% (inactive). The nuclei count in experiment [2] stood at 110%. The results for the z-score in [3] (setting [10]), in experiment [3] (setting [11]) and in experiment [3] (setting [12]) were -0.995, -1.37 and -0.665, respectively. The fluorescence slope in experiment [5] is -0.42 (inactive). For the same compound, the NADPH fluorescence slope in [6] is -3.3e-05 (inactive). In addition, in [7], the slope was 0.0128 (inactive). Further, the result in experiment [8] was inactive.

By inhibition is commonly meant the relative decrease from the control value, in per cent.
